Experimental data reported in ChEMBL document CHEMBL4028911, “Discovery of a Small-Molecule Bromodomain-Containing Protein 4 (BRD4) Inhibitor That Induces AMP-Activated Protein Kinase-Modulated Autophagy-Associated Cell Death in Breast Cancer” (J Med Chem, 2017).
The source made the active and inactive calls. The rule behind the calls is not given here.

Assays:
MDA-MB-231 [1] = experiment: Effect on AKT expression in human MDA-MB-231 cells at 3 uM measured up to 36 hrs by Western blot analysis; format: ADME, cell-based; settings: mda-mb-231, 36 h
Outline: (§1)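 MCF-7 (1.5 µM) or MDA-MB-231 (3 µM) cells treated for indicated times. Adherent and floating cells lysed in RIPA with 1 mM PMSF, 4°C for 1 h. Equal protein run on 10-15% SDS-PAGE, transferred to PVDF, blocked with milk or BSA, probed with primary then HRP secondary antibodies, ECL detection; β-actin as loading control.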

[2] = molecular target: T1, Serine/threonine-protein kinase ULK1 (Homo sapiens) (UniProt O75385); experiment: Inhibition of recombinant human ULK1 (1 to 649 residues) expressed in baculovirus infected Sf9 cells at 1 to 10^6 nM using MBP as substrate after 60 mins in presence of ATP by ADO-Glo assay
T1 sequence (whole entry): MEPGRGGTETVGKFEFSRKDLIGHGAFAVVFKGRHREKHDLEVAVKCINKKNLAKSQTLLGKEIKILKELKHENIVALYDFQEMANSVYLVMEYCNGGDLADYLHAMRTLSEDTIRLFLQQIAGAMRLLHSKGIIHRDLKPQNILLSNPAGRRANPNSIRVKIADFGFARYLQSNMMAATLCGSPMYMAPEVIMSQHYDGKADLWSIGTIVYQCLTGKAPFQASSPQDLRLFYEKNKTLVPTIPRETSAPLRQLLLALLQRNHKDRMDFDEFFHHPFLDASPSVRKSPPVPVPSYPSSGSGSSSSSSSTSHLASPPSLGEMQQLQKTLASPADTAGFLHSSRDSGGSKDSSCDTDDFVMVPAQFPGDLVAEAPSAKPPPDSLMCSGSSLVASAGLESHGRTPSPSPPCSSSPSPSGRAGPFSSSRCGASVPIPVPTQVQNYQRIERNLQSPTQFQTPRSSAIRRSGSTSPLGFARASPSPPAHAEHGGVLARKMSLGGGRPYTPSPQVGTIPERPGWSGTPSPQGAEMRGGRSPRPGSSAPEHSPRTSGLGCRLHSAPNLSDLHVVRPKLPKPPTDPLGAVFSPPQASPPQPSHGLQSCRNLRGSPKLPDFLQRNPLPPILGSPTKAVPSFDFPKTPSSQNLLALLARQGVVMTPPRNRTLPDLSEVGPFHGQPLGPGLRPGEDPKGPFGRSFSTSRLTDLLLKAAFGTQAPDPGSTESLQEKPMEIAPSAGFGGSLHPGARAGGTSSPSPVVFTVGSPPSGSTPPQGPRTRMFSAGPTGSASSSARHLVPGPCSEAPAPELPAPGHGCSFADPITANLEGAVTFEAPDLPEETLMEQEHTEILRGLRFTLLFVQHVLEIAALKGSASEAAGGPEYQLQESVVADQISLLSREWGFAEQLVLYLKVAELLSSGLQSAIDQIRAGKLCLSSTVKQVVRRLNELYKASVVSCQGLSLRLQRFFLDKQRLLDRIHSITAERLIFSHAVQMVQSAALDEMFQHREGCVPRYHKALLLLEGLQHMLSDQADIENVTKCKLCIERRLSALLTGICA

MCF7 [3] = experiment: Inhibition of BRD4 protein expression in human MCF7 cells at 1.5 uM measured up to 36 hrs by Western blot analysis; format: functional, cell-based
Outline: (§2)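 MCF-7 (1.5 μM) or MDA-MB-231 (3 μM) cells treated for indicated times. Adherent and floating cells lysed in RIPA with 1 mM PMSF. Equal protein run on 10-15% SDS-PAGE, blotted to PVDF, blocked in milk or BSA, HRP/ECL detection. β-actin loading control.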

MDA-MB-231 [4] = experiment: Induction of autophagy in human MDA-MB-231 cells assessed as increase in LC3B puncta at 3 uM after 24 hrs by DAPI-staining based immunocytochemistry; format: functional, cell-based
Outline: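 MDA-MB-231 cells treated with 3 μM for 24 h. Blocked in PBS with 1.5% goat serum, anti-LC3B (1:200 in PBS/1% BSA) overnight at 4 °C, then FITC secondary 1 h at room temperature. DAPI counterstain; LC3B puncta scored by fluorescence microscopy.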

MDA-MB-468 = experiment: Induction of autophagy in human MDA-MB-468 cells assessed as upregulation of beclin1 expression measured up to 48 hrs by Western blot analysis; format: functional, cell-based
MDA-MB-231 [5] = experiment: Effect on mTOR expression in human MDA-MB-231 cells at 3 uM measured up to 36 hrs by Western blot analysis; format: ADME, cell-based; settings: mda-mb-231, 36 h; outline: as §1
[6] = molecular target: Bromodomain-containing protein 2 (Homo sapiens, UniProt P25440); experiment: Inhibition of recombinant human N-terminal GST-tagged BRD2 bromodomain-2 (339 to 459 residues) expressed in Escherichia coli expression system after 120 mins by TR-FRET assay
Chain of Bromodomain-containing protein 2 (P25440 whole entry, the tested form may be a part): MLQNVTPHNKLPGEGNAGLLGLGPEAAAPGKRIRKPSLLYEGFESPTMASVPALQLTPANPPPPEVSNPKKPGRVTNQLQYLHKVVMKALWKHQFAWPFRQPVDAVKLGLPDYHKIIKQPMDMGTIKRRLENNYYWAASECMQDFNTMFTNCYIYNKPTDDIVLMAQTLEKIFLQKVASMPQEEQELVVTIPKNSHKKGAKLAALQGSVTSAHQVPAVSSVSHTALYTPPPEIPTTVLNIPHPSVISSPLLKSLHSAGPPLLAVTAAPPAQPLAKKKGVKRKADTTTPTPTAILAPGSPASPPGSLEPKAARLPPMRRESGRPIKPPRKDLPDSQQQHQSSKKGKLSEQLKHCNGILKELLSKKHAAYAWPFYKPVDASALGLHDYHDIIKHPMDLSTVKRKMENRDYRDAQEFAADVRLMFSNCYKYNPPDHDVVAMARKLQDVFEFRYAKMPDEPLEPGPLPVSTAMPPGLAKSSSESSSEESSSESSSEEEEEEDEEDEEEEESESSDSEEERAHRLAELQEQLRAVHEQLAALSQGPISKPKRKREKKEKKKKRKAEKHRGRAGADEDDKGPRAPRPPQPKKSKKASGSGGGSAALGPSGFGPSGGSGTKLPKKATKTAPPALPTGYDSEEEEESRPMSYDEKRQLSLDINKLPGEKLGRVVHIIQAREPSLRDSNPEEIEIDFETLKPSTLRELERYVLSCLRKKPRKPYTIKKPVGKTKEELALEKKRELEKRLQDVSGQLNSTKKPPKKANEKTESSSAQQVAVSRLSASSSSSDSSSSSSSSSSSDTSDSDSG
Outline: (§3)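 TR-FRET bromodomain binding. Recombinant BRD domain, BET ligand and test agent in 20 μl assay buffer with 1% DMSO final. Incubated 120 min at room temperature. Blank lacks BET ligand.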

[7] = molecular target: Bromodomain-containing protein 3 (Homo sapiens, UniProt Q15059); experiment: Inhibition of recombinant human N-terminal GST-tagged BRD3 bromodomain-1 (29 to 145 residues) expressed in Escherichia coli expression system after 120 mins by TR-FRET assay; outline: as §3
Chain of Bromodomain-containing protein 3 (Q15059 whole entry, the tested form may be a part): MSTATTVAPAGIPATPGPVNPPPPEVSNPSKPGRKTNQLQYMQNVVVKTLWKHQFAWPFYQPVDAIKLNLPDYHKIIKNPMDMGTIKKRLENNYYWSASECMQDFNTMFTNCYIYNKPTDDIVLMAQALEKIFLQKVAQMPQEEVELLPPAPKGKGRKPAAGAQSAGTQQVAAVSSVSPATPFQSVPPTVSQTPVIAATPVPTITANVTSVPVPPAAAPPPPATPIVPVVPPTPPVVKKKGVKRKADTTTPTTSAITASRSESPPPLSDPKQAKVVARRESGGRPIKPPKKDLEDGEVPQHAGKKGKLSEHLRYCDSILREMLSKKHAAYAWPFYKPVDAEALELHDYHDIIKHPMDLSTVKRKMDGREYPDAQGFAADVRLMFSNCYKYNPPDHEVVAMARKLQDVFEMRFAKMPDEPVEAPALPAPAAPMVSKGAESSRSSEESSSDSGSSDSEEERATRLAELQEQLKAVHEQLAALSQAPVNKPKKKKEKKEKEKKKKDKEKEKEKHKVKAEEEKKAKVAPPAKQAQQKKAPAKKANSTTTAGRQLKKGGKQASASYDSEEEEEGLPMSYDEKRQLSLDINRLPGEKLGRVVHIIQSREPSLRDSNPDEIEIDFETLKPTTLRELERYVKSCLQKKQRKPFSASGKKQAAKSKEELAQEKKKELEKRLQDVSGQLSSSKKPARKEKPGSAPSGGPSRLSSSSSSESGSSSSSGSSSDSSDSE

MDA-MB-231 [8] = experiment: Antitumor activity against human MDA-MB-231 cells xenografted in ig dosed nude BALB/c mouse assessed as tumor growth inhibition administered once a day for 27 days measured every 3 days relative to control; format: functional, organism-based
Outline: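 Female BALB/c nude mice, 6-8 weeks, 20-22 g, injected subcutaneously with 5×10^6 MCF-7 or MDA-MB-231 cells. At 100 mm³ tumor volume (V = L×W²/2), split into four groups: 25, 50 or 100 mg/kg intragastric once daily for 24 or 27 days, or vehicle. Tumor volume and body weight measured every 3 days; tumors excised and weighed at end. MCF-7 n=7, MDA-MB-231 n=6 per group.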

Mus musculus = experiment: In vivo inhibition of c-Myc expression in BALB/c mouse xenografted with human MCF7 cells at 100 mg/kg, ig administered once a day for 24 days by Western blot analysis; format: functional, organism-based
Outline: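 Tumor tissues excised from MCF-7 or MDA-MB-231 xenograft mice were lysed and analysed by western blot for BRD4, c-Myc, LC3 and cleaved caspase-3.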

MCF7 [9] = experiment: Induction of autophagy in human MCF7 cells assessed as induction of autophagic vacuoles at 1.5 uM by MDC-based fluorescence microscopy; format: functional, cell-based
Outline: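 MCF-7 cells treated with 1.5 µM for indicated times. Stained with 0.05 mM monodansylcadaverine and autophagic vacuoles observed by fluorescence microscopy.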

[10] = molecular target: Bromodomain-containing protein 4 (Homo sapiens, UniProt O60885); experiment: Inhibition of BRD4 in human MCF7 cells assessed as reduction in ATG13 protein expression at 1.5 uM up to 36 hrs by Western blot analysis; format: cell-based; outline: as §2
MCF7 [11] = experiment: Downregulation of HMGB1 expression in human MCF7 cells at 1.5 uM measured up to 24 hrs by Western blot analysis; format: functional, cell-based; outline: as §1

- inhibition [2]: inactive
- IC50 [6]: > 100 µM
- IC50 [7]: > 100 µM
- inhibition [10]: Active
Structure (SMILES): Cc1cc(-c2nc3sc4c(c3c(=O)[nH]2)CCN(C)C4)cc(C)c1O
- Activity (MDA-MB-231 [1]): Non-Toxic
- inhibition (MCF7 [3]): Active
- Activity (MDA-MB-231 [4]): Active
- Activity (MDA-MB-468): inactive
- Activity (MDA-MB-231 [5]): Non-Toxic
- TGI (MDA-MB-231 [8]): Dose-dependent effect
- Activity (Mus musculus): Active
- Activity (MCF7 [9]): Active
- Activity (MCF7 [11]): Active
